Experimental data reported in ChEMBL document CHEMBL5696442, “Discovery of type II inhibitors of TGFβ-activated kinase 1 (TAK1) and mitogen-activated protein kinase kinase kinase kinase 2 (MAP4K2)” (J Med Chem, 2015).

Experiments:
[1] = target: Ribosomal protein S6 kinase alpha-3 (Homo sapiens) (UniProt P51812); experiment: Inhibition of RSK2 domain2 Protein Kinase Domain in human A-375 cells at 0.05 uM by KiNativ Profiling analysis relative to control; assay type: cell-based
[2] = target: T1, Interleukin-1 receptor-associated kinase 4 (Homo sapiens) (UniProt Q9NWZ3); experiment: Inhibition of IRAK4 Lys2 labeling site in human A-375 cells at 0.05 uM by KiNativ Profiling analysis relative to control; assay type: cell-based
T1 sequence (whole entry): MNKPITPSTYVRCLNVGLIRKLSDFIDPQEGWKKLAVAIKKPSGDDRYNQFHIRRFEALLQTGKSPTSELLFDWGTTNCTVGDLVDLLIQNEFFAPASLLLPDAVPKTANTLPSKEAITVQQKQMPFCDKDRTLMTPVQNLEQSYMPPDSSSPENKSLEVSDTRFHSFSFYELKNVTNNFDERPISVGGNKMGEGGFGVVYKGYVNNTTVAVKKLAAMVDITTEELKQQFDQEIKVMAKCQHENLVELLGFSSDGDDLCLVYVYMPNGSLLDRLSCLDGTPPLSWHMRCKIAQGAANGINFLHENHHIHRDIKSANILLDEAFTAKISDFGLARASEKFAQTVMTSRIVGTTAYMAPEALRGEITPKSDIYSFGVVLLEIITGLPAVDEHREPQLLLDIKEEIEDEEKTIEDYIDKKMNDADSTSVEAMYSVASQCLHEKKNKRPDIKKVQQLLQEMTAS

[3] = target: T2, Dual specificity mitogen-activated protein kinase kinase 3 (Homo sapiens) (UniProt P46734); experiment: Inhibition of MAP2K3 Lys2 labeling site in human A-375 cells at 5 uM by KiNativ Profiling analysis relative to control; assay type: cell-based
T2 sequence (whole entry): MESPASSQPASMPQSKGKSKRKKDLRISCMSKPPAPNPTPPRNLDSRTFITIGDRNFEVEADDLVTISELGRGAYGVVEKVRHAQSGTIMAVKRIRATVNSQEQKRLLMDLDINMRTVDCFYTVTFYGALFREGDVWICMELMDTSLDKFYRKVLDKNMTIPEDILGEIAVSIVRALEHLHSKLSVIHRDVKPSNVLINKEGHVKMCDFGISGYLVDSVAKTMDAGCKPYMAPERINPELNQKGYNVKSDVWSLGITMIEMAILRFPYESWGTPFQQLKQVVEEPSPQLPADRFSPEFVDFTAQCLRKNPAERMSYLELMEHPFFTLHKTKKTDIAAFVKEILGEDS

[4] = target: Calcium/calmodulin-dependent protein kinase type II subunit delta (Homo sapiens) (UniProt Q13557); experiment: Inhibition of CaMK2d Lys1 labeling site in human A-375 cells at 0.5 uM by KiNativ Profiling analysis relative to control; assay type: cell-based
Outline: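 Live A375 melanoma cells were treated with compound at 5 or 0.5 μM. The cells were then lysed, and the lysates were labeled with a lysine-reactive ATP or ADP-biotin acyl probe (KiNativ). Inhibition is the compound's protection of each kinase labeling-site peptide from probe labeling, relative to untreated control.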

[5] = Inhibition of p70S6K Lys2 labeling site in human A-375 cells at 5 uM by KiNativ Profiling analysis relative to control; conditions: condition cancer
[6] = target: Serine/threonine-protein kinase 10 (Homo sapiens) (UniProt O94804); experiment: Inhibition of LOK Lys1 labeling site harbouring ETGALAAAKVIETK in human A-375 cells at 0.05 uM by KiNativ Profiling analysis relative to control; assay type: cell-based
[7] = target: T3, Serine/threonine-protein kinase Nek9 (Homo sapiens) (UniProt Q8TD19); experiment: Inhibition of NEK9 Lys1 labeling site harbouring TEDDSLVVWKEVDLTR in human A-375 cells at 5 uM by KiNativ Profiling analysis relative to control; assay type: cell-based
T3 sequence (whole entry): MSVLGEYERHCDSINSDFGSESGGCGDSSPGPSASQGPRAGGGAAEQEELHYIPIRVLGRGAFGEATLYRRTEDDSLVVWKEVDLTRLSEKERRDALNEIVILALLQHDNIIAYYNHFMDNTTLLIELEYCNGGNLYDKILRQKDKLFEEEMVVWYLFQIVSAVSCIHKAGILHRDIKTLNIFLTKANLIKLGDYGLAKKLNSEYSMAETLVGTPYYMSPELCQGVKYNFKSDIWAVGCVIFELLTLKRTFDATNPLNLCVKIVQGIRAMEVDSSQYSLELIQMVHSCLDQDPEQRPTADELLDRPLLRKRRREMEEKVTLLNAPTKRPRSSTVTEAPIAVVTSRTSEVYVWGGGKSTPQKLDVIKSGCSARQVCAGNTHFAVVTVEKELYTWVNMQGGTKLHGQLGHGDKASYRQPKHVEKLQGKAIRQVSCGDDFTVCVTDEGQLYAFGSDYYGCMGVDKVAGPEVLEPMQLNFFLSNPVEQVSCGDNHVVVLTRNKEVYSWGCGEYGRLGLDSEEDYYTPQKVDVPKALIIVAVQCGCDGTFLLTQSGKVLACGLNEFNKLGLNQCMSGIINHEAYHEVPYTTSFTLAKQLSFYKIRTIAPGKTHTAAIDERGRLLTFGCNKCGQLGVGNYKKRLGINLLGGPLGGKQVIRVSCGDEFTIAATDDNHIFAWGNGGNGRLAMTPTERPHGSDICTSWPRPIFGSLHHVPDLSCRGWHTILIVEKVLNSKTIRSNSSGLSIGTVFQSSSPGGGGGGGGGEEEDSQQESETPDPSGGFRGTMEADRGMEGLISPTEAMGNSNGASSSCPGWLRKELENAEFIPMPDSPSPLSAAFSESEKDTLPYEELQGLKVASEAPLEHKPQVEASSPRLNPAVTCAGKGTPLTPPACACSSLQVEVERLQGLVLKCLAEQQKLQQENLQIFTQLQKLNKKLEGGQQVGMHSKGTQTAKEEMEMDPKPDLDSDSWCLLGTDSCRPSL

Sequence of Serine/threonine-protein kinase 10 (Homo sapiens) (O94804 whole entry, looked up): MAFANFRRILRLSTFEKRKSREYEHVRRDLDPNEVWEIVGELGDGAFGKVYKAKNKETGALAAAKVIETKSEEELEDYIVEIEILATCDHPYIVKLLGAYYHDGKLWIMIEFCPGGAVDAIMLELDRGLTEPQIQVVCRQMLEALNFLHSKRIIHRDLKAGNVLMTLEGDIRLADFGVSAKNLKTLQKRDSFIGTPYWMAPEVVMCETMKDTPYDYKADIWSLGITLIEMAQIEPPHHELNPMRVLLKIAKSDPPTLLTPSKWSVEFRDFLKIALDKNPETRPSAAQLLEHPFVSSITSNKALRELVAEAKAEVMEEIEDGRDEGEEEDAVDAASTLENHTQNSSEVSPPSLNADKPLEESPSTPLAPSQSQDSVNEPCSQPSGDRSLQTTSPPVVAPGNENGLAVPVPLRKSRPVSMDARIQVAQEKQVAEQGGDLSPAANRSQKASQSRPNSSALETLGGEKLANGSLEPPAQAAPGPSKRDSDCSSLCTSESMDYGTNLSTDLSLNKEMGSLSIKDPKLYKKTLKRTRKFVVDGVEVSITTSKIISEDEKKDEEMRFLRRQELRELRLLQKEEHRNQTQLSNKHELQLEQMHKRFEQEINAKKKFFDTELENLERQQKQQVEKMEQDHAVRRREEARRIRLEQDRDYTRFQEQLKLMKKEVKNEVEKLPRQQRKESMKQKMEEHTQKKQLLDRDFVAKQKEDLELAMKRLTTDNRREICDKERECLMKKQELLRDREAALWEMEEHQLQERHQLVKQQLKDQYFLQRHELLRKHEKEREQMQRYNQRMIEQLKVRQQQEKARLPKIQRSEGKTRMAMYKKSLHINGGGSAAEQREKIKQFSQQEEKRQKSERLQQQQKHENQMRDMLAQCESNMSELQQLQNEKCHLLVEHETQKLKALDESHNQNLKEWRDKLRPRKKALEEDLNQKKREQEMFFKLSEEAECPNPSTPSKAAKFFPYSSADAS
Sequence of Ribosomal protein S6 kinase alpha-3 (Homo sapiens) (P51812 whole entry, the tested form may be a part): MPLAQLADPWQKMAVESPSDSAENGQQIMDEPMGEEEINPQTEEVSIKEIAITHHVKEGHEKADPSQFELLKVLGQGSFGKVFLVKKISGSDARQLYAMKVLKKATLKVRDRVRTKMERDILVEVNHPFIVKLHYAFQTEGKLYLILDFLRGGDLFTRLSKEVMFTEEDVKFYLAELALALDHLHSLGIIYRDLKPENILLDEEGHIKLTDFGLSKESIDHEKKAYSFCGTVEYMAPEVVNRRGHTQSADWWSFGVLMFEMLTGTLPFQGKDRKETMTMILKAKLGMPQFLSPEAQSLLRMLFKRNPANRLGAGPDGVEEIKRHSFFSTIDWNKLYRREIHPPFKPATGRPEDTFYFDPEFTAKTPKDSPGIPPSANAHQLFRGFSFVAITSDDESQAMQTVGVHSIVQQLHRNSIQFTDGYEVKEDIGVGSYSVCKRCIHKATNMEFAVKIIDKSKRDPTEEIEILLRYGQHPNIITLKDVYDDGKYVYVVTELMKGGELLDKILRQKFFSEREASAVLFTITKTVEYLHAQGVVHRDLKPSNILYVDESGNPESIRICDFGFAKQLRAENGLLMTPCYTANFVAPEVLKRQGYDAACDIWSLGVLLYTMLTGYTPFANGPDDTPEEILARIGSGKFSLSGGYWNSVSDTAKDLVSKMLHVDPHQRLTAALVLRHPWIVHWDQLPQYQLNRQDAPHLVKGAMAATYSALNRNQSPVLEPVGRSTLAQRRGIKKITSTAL
Sequence of Calcium/calmodulin-dependent protein kinase type II subunit delta (Homo sapiens) (Q13557 whole entry): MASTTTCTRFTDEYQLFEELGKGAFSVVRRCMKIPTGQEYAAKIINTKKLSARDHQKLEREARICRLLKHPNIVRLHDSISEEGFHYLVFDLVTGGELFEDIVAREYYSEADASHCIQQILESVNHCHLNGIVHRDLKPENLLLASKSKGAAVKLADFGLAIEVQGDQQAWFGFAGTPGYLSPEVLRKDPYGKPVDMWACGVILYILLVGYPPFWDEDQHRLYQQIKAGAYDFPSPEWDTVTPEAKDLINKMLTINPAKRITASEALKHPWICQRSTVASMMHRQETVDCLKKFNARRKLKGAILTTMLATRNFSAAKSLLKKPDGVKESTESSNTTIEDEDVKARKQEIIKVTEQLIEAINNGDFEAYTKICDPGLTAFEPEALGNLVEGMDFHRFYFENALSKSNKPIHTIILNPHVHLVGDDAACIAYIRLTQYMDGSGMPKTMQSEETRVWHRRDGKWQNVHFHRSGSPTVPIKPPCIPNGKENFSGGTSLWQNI

Row | SMILES | inhibition [1] [%] | inhibition [2] [%] | inhibition [3] [%] | inhibition [4] [%] | inhibition at 5 µM [5] [%] | inhibition [6] [%] | inhibition [7] [%]
1 | CCN1CCN(Cc2ccc(NC(=O)c3ccc(C)c(Oc4ccnc5[nH]ccc45)c3)cc2C(F)(F)F)CC1 | 3.1 | 6.9 | -5.7 | 8.7 | -45.5 | 40.5 | -1.2
2 | CCN1CCN(Cc2ccc(NC(=O)c3ccc(C)c(/C=C/c4cnc5[nH]ccc5c4OC)c3)cc2C(F)(F)F)CC1 | -9.9 | 9.7 | -6.9 | 26 | -15.2 | 39.6 | 0.1
